Data set [1] has as its system rabbit reticulocyte lysates (RRLs). Description: Translation efficiency of capped luciferase mRNA in RRL. The data set is classed as biochemical. The following applies: for relative cap-dependent translation efficiency: ApppG-capped mRNA translation subtracted before normalization to m^7GpppG; for relative translation efficiency: luciferase mRNA capped with the analog, normalized to m^7GpppG-capped mRNA. Summed up: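 Capped, polyadenylated luciferase mRNAs were made with SP6 polymerase from a PCR template, then DNase-treated and purified. Flexi RRL (40% lysate, 0.01 mM amino acids, 1 mM Mg acetate, 190 mM K acetate) was preincubated 60 min at 30°C, then translated 60 min at 30°C with four mRNA concentrations. Luminescence versus mRNA was linearly fitted and normalized to m7GpppG-capped mRNA, optionally after subtracting ApppG-capped mRNA. Means are from 2–3 repeats of each of two mRNA syntheses.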

The test system of data set [2] is mouse eIF4E. The following applies: 20°C, cited from earlier work; for ΔG°: Gibbs free energy of binding; for KAS (cap–eIF4E): equilibrium association constant, mouse eIF4E.
Data set [3] has as its system S. pombe Dcp1/2 complex. Briefly: Decapping assay of short capped transcripts with SpDcp1/2. The data set is classed as biochemical, Schizosaccharomyces pombe. To be noted: 34 nt RNA capped with the analog, SpDcp1/2 complex, 30°C. Summed up:
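Short 34-nt capped RNAs were transcribed with […] from EcoRI-linearized pSP-luc+. NTPs were 0.1 mM final and cap dinucleotide 0.5 mM final, for 45 min at 37°C, then DNase-treated and column-purified. 20 ng RNA was digested with 50 or 200 nM S. pombe Dcp1/2 in 10 mM Hepes pH 7.5, 100 mM KOAc, 2 mM Mg(OAc)2, 2 mM DTT at 30°C. No-enzyme controls were run. Products were separated on 15% PAGE/7 M urea with SYBR Gold. Decapping % is upper-band loss over upper plus lower bands, mean ± SD of two experiments.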

Data set [4] has as its system mammalian cells. To be noted: mRNA capped with the analog; cited from earlier work.

We go through 10 molecules from PMC5175369 (Nucleic Acids Research, 2016).

Where “and” joins values, the source holds several entries; their conditions need not be identical. Identical values can stand only once. Marks after values point to notes of the source that are not given here.

For the molecule `CO[C@H]1[C@@H](O)[C@H]([n+]2cn(C)c3c(=O)[nH]c(N)nc32)O[C@@H]1COP(=O)([O-])OP(=O)(O)OP(=O)(O)OC[C@H]1O[C@@H](n2cnc3c(=O)[nH]c(N)nc32)[C@H](O)[C@@H]1O` [m2^7,3′-OGpppG], in data set [1], the “relative cap-dependent translation efficiency” value was 1.99 ± 0.81 and the relative translation efficiency was found to be 1.83 ± 0.64. Moreover, in data set [2], the “ΔG°” value is −9.40 ± 0.02^a kcal·mol^−1 and the “KAS (cap–eIF4E)” value is given as 10.2 ± 0.3^a μM^−1.
On to `CO[C@@H]1[C@H](O)[C@@H](COP(=O)(O)OP(=O)([O-])OP(=O)(O)OC[C@H]2O[C@@H](n3cnc4c(=O)[nH]c(N)nc43)[C@H](O)[C@@H]2O)O[C@H]1n1c[n+](C)c2c(O)nc(N)nc21` [m2^7,2′-OGpppG], for which, in data set [3], the “Decapping % 5 min” value worked out at 68.9 ± 0.4%, the “Decapping % 15 min” value was determined as 78.6 ± 2.4% and the “Decapping % 30 min” value was found to be 79.7 ± 7.5%. For the same molecule, in data set [1], the “relative cap-dependent translation efficiency” value is 1.96 ± 0.43 and the relative translation efficiency was found to be 1.81 ± 0.32. The “ΔG°” value in data set [2] is −9.42 ± 0.02^b kcal·mol^−1. Moreover, the mRNA half-life in data set [4] was 2.58 ± 0.15 h.
As to `Nc1nc2c(ncn2[C@@H]2O[C@H](COP(=O)(O)OP(=O)(O)OP(=O)(O)OC[C@H]3O[C@@H](n4cnc5c(N)ncnc54)[C@H](O)[C@@H]3O)[C@@H](O)[C@H]2O)c(=O)[nH]1` [ApppG], in data set [1], the “relative cap-dependent translation efficiency” value turned out to be 0.00 and the relative translation efficiency is listed as 0.16 ± 0.04.
Take `CO[C@@H]1[C@H](O)[C@@H](COP(=O)([O-])OP(O)(=S)OP(=O)(O)OC[C@H]2O[C@@H](n3cnc4c(=O)[nH]c(N)nc43)[C@H](O)[C@@H]2O)O[C@H]1[n+]1cn(C)c2c(=O)[nH]c(N)nc21` (single isomer, unassigned) [m2^7,2′-OGppSpG D1, m2^7,2′-OGppSpG]: in data set [3], the “Decapping % 5 min” value worked out at 47.5 ± 9.0%, the “Decapping % 15 min” value was found to be 56.1 ± 11.5% and the “Decapping % 30 min” value was found to be 60.9 ± 12.1%. Further, in data set [1], the “relative cap-dependent translation efficiency” value was determined as 2.27 ± 0.10 and the relative translation efficiency is listed as 2.07 ± 0.18. In addition, in data set [2], the “ΔG°” value was −10.23 ± 0.02^a kcal·mol^−1; the “KAS (cap–eIF4E)” value was 43.1 ± 1.4 μM^−1 and 43.1 ± 1.4^a μM^−1. In data set [4], the mRNA half-life was 3.08 ± 0.333 h.
Regarding `Cn1c[n+]([C@@H]2O[C@H](COP(=O)(O)OP(=O)([O-])OP(=O)(O)OC[C@H]3O[C@@H](n4cnc5c(=O)[nH]c(N)nc54)[C@H](O)[C@@H]3O)[C@@H](O)[C@H]2O)c2nc(N)[nH]c(=O)c21` [m^7GpppG], in data set [1], the “relative cap-dependent translation efficiency” value is on record as 1 and the relative translation efficiency came out at 1. Further, in data set [2], the “ΔG°” value is −9.35 ± 0.03^a kcal·mol^−1; the “KAS (cap–eIF4E)” value is 9.4 ± 0.4 μM^−1 and 9.4 ± 0.4^a μM^−1.
In the case of `COC1C(O)[C@@H](COP(=O)(O)OP(=O)([S-])OP(=O)(O)OP(=O)(O)OC[C@H]2O[C@@H](n3cnc4c(=O)[nH]c(N)nc43)C(O)C2O)O[C@H]1n1c[n+](C)c2c(O)nc(N)nc21` (mixture of isomers) [m2^7,2′-OGppSppG D1D2, m2^7,2′-OGppSppG], in data set [3], the “Decapping % 5 min” value is recorded as 57.9 ± 14.6%, the “Decapping % 15 min” value came to 65.6 ± 18.0% and the “Decapping % 30 min” value was 71.6 ± 17.2%. For the same molecule, in data set [1], the “relative cap-dependent translation efficiency” value stood at 2.80 ± 0.83 and the relative translation efficiency was determined as 2.51 ± 0.59. Further, in data set [2], the “ΔG°” value was −11.33 ± 0.02^c kcal·mol^−1 and the “KAS (cap–eIF4E)” value was 282 ± 12^c μM^−1.
As for `CO[C@@H]1[C@H](O)[C@@H](COP(=O)(O)OP(=O)([O-])OP(=O)(O)OP(=O)(O)OC[C@H]2O[C@@H](n3cnc4c(=O)[nH]c(N)nc43)[C@H](O)[C@@H]2O)O[C@H]1n1c[n+](C)c2c(O)nc(N)nc21` [m2^7,2′-OGppppG], in data set [3], the “Decapping % 5 min” value was determined as 73.4 ± 7.6%, the “Decapping % 15 min” value was 78.4 ± 9.4% and the “Decapping % 30 min” value is reported as 82.9 ± 11.3%. Besides, in data set [1], the “relative cap-dependent translation efficiency” value turned out to be 1.94 ± 0.56 and the relative translation efficiency is on record as 1.79 ± 0.43. In data set [2], the “ΔG°” value is −10.73 ± 0.04^b kcal·mol^−1 and the “KAS (cap–eIF4E)” value is 99.8 ± 6.0^b μM^−1.
As to “m2^7,2′-OGpppSpG [m2^7,2′-OGpppSpG D1D2]”, in data set [3], the “Decapping % 5 min” value stood at 72.7 ± 1.9%, the “Decapping % 15 min” value is reported as 78.3 ± 1.0% and the “Decapping % 30 min” value is 79.5 ± 3.5%. In data set [2], the “ΔG°” value was −10.99 ± 0.01^c kcal·mol^−1 and the “KAS (cap–eIF4E)” value is 158 ± 2^c μM^−1.
With `C[n+]1cn(C2OC(COP(=O)(O)OP(=O)(O)OP(=O)(O)OP(=O)(O)OP(=O)(O)OCC3OC(n4cnc5c(=O)[nH]c(N)nc54)C(O)C3O)C(O)C2O)c2nc(N)[nH]c(=O)c21` (stereo not drawn) [m^7Gp5G], in data set [2], the “ΔG°” value is −11.71 ± 0.06^b kcal·mol^−1 and the “KAS (cap–eIF4E)” value is 543 ± 55^b μM^−1.
In the case of `CO[C@@H]1[C@H](O)[C@@H](COP(=O)([O-])OP(O)(=S)OP(=O)(O)OC[C@H]2O[C@@H](n3cnc4c(=O)[nH]c(N)nc43)[C@H](O)[C@@H]2O)O[C@H]1[n+]1cn(C)c2c(=O)[nH]c(N)nc21` (single isomer, unassigned) [m2^7,2′-OGppSpG D2, m2^7,2′-OGppSpG], in data set [3], the “Decapping % 5 min” value is on record as 47.3 ± 10.6%, the “Decapping % 15 min” value is on record as 51.4 ± 15.6% and the “Decapping % 30 min” value is 57.4 ± 10.7%. Besides, in data set [1], the “relative cap-dependent translation efficiency” value worked out at 2.83 ± 0.26 and the relative translation efficiency worked out at 2.54 ± 0.66. Further, in data set [2], the “ΔG°” value is recorded as −9.77 ± 0.07^a kcal·mol^−1 and the “KAS (cap–eIF4E)” value is on record as 19.3 ± 2.2^a μM^−1. Further, the mRNA half-life in data set [4] was 4.28 ± 0.067 h.
